# Data published in the RNAGym collection of RNA variant scans (doi:10.1101/gad.245936.114).
# Variants at the floor of the assay were thinned out.
# B1: tRNA (parent)
# chain: CUCUCGGUAGCCAAGUUGGUUUAAGGCGCAAGACUUUAAUUUAUCACUACGAAAUCUUGAGAUCGGGCGUUCGACUCGCCCCCGGGAGAUUUUUUCCUCGAGCAA
# Variants of: B1
# Assay: nonsense suppression (GFP-seq) (ratio to wild type); higher = more function; SUP4oc tRNA, yeast GFP reporter sort-seq
# Summary of the method: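 Each variant's nonsense suppression (GFPSEQ) is a cell-share-weighted bin median GFP/RFP relative to the unmutated parent tRNA. Yeast with genome-integrated tRNA variants from a ~3% random-mutation library, a galactose-driven GFP ochre reporter and RFP were grown in raffinose/galactose medium with 80 mg/L adenine, then sorted into GFP/RFP bins for Illumina sequencing. Variants needed ≥100 reads and ≥30 cells.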
row,Variant,nonsense suppression
1,C72U C81A,≤ 0.026
2,G84A G88U,≤ 0.026
3,G85C,0.163
4,G85A,0.982
5,G85U,1.12
6,C75G G85U,1.12
7,C75G G85C,0.191
8,G78C G85U,0.232
9,G69U G86C,0.17
10,G67A A74U,0.0276
11,G67A C80U,0.0261
12,C80U G85A,0.733
13,G73U C81U,0.0263
14,U76C G78U,0.0507
15,U76C G78A,0.0382
16,U76C G78C,0.118
17,C80U G88A,0.0263
18,C75A,0.996
19,C75G,1.04
20,C75U,0.972
21,C75A C80U,1.01
22,C75A C80G,≤ 0.026
23,G78C A89U,≤ 0.026
24,C83U G84U,0.027
25,G69C C77G,≤ 0.026

row,Variant,nonsense suppression
1,C82A C83U,≤ 0.026
2,C68G U70C,≤ 0.026
3,U70G C82G,≤ 0.026
4,C77U C79A C83A,≤ 0.026
5,C82A G85U,0.0445
6,C72U G78A,0.0322
7,G85A A87U,0.19
8,G85A A87G,1.18
9,U71G C72U,≤ 0.026
10,G73C C83A,≤ 0.026
11,G67A U71C A89C,≤ 0.026
12,U70C G86A,≤ 0.026
13,U70A U76G,0.183
14,G84C G85C,0.0289
15,G67C C81A,≤ 0.026
16,C75A G85A,1.05
17,G86U A87U,≤ 0.026
18,C68G G69A,≤ 0.026
19,C80U,0.697
20,G84A A87G,0.157
21,G78A G84A,0.459
22,G78A G84U,0.0325
23,G78U C82U,0.105
24,U71G A89U,≤ 0.026
25,G73A G84C,0.361

row,Variant,nonsense suppression
1,G73A G84A,0.191
2,U71C C72G,≤ 0.026
3,G73C U76A,≤ 0.026
4,U70C C75U,≤ 0.026
5,C81U,1.16
6,G78A G86A G88C,≤ 0.026
7,C68U U70C,0.0321
8,G85C A89C,≤ 0.026
9,G69U U71G,≤ 0.026
10,C72G G73A,0.0319
11,G78A G88C,0.0845
12,A74U G84C,≤ 0.026
13,G67A G85U,0.0862
14,C75A C82A,0.217
15,A74G G84C,≤ 0.026
16,C80G G84A,≤ 0.026
17,C75U U76G,0.172
18,A74G C81G,≤ 0.026
19,G67A U76A G85U,≤ 0.026
20,G73A G88U,0.0757
21,G73A G88A,0.0281
22,A74C C79U,0.037
23,U70C A74G A87C,≤ 0.026
24,U70A C83U,0.0439
25,G73A U76A,0.0803

row,Variant,nonsense suppression
1,G73A U76C,0.682
2,G69C A89G,≤ 0.026
3,C79U G86C,0.0687
4,C83U,0.535
5,C80A G86A,≤ 0.026
6,C79U,0.879
7,C81A A89C,≤ 0.026
8,G67C U70G,≤ 0.026
9,G69U C72G,≤ 0.026
10,C82A G84U,≤ 0.026
11,U71C C77G G84A,≤ 0.026
12,G69C G88U,≤ 0.026
13,U70C G78A,0.0308
14,U76G C79G G88A,≤ 0.026
15,U76A A87G,0.0534
16,U76A C77A,≤ 0.026
17,A74U G78A,0.0557
18,U76C C81U,0.0575
19,C72U G73C C79G,≤ 0.026
20,C81U G88U,0.0501
21,G73A A89C,0.0768
22,G85A G88C,≤ 0.026
23,G67A C75A C79A,0.203
24,G67U C79G,0.768
25,G86U,≤ 0.026

row,Variant,nonsense suppression
1,G86C,≤ 0.026
2,G67A G84U,0.0504
3,C82U,1.05
4,U76A C82U,≤ 0.026
5,G88C,0.028
6,G73A G85U,0.285
7,G73A G85A,1.03
8,C82A A87U,≤ 0.026
9,C79A A87C,≤ 0.026
10,U76C,1
11,U76A,≤ 0.026
12,C81U A87G,0.239
13,C80A C82U,≤ 0.026
14,G73A A87U,0.0409
15,A74C C81U,≤ 0.026
16,G78A C82G,0.0423
17,G78A C82A,0.0338
18,C68U G85C,≤ 0.026
19,C80U G84A,0.125
20,U76A C80U,0.0419
21,C75G G78C,0.361
22,A74G G78U,0.0279
23,A74G G78C,0.0343
24,C82U G85A,0.99
25,U70A C80G,≤ 0.026

row,Variant,nonsense suppression
1,U70A C80U,≤ 0.026
2,U76C A87G,0.932
3,C68U,1.05
4,C79A C83A,≤ 0.026
5,C80U A87U,0.035
6,C81G G88A,≤ 0.026
7,C72G G88U,≤ 0.026
8,C81A A87U,≤ 0.026
9,A74G C75A G86C,≤ 0.026
10,C83U A87U,≤ 0.026
11,C83U A87G,0.0621
12,U71G C77A C79U A87U,≤ 0.026
13,C81U G84U,0.065
14,C81U G84A,0.0642
15,C68A C77A,≤ 0.026
16,G88U A89C,≤ 0.026
17,G88U A89G,≤ 0.026
18,C72A G85C,≤ 0.026
19,C79A G84C,≤ 0.026
20,G69A C82G,≤ 0.026
21,G78A G85U,0.0673
22,G78A,0.775
23,G78C,0.202
24,G78U,0.63
25,A74G C83G,≤ 0.026

row,Variant,nonsense suppression
1,G67C C79G,1.03
2,G78U G84A,0.0428
3,G78A C79G,0.0629
4,C68A C75A,0.0286
5,C75G G78C C83A,≤ 0.026
6,C83U G86A,≤ 0.026
7,C75A A87G,0.839
8,C77U C83A,≤ 0.026
9,G78A C83A,≤ 0.026
10,G78A C83U,0.0266
11,C68U U71C,0.0274
12,C72G G78A,0.0282
13,G67A U76G G78A,≤ 0.026
14,U70G C75U,≤ 0.026
15,C77A C81U,≤ 0.026
16,C75A C79U,1.21
17,G67A G78U,0.0411
18,C75U G78C,1.14
19,C75U G78A,0.9
20,C75U G85A,1.06
21,C75U G85U,1.12
22,C72U G85U,0.0294
23,G78U G85C,0.0488
24,G67C C83A,≤ 0.026
25,G73A C79U,0.207

row,Variant,nonsense suppression
1,G73A,1.12
2,G78U C83A,0.0425
3,A74U C79U,0.0357
4,G67A C75G,0.194
5,C81A G85U,≤ 0.026
6,A74C U76C G86A A89G,≤ 0.026
7,C72U C80A A87C,0.714
8,A74G G78C G86C,≤ 0.026
9,G78A C81G,0.0732
10,C75A G78A,0.698
11,C75A G78C,1
12,U76A G85U,0.0588
13,C79G C82G,≤ 0.026
14,C81G A87G,0.0415
15,C68U C83G,≤ 0.026
16,U76A C79A,≤ 0.026
17,U76A C79G,≤ 0.026
18,A87G,1.16
19,G78A A87C,0.032
20,G78A A87U,0.032
21,G78A A87G,0.294
22,G85U G88A,0.0446
23,G86C A87G,0.0881
24,G78C G84U,0.0271
25,G84A G86U,≤ 0.026
